{
  "source": "ChEMBL document CHEMBL1145922",
  "about": "“1,2-benzisoxazole phosphorodiamidates as novel anticancer prodrugs requiring bioreductive activation” (J Med Chem, 2003)",
  "organism": "Rattus norvegicus",
  "test": "Tested for formation of compound upon incubation of compound 15 for 30 minutes with rat liver subcellular fractions in hypoxic condition in the presence of 2-hydroxypyrimidine",
  "assay_type": "functional",
  "summary_of_the_method": "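Phenobarbital-induced rat liver S-9, microsomal or cytosolic fraction with 5 mM cofactor (NADPH, NADH, benzaldehyde or 2-hydroxypyrimidine) or none. Substrate 2.5 mM final, added from methanol/water 50:50. Hypoxic vials purged with nitrogen 15–20 min. 30 min at 37 °C, quenched with ice-cold methanol. Ketone metabolite by HPLC at 254 nm as percent of equimolar substrate.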",
  "data": [
    {"compound": "CCC(=O)c1ccccc1O", "values": [
      {"measurement": "Formation", "value": 0.5, "unit": "%"}
    ]}
  ]
}
